Activity data for 15 compounds are collected here from ChEMBL document CHEMBL5247673, “Discovery of Small Molecules Targeting the Frameshifting Element RNA in SARS-CoV-2 Viral Genome” (ACS Med Chem Lett, 2023).

The structures appear in SMILES notation. Active and inactive are the calls of the source. No cut-off for these calls is given here.

One experiment has as its system Severe acute respiratory syndrome coronavirus 2. Kind of experiment: Binding affinity to 5'-CY5-labelled SARS-CoV-2 frameshift element RNA by SPR analysis. In outline:
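Single-concentration SPR at 100 μM compound over immobilized FSE RNA, with the lead compound as positive control.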
For orientation: SPR reads the build-up and loss of mass on a sensor chip optically.
Regarding `COc1ccc(-c2nc(NCCN3CCOCC3)c3ccc(OC)cc3n2)cc1`, the result was Active.
The same measure, in the same setting: the same measure for `COc1ccc(-c2nc(NCCN3CCOCC3)c3ccc([N+](=O)[O-])cc3n2)cc1`: “inactive”.
On the same count and under the same terms, the same measure for `COc1ccc(-c2nc(NCCN3CCOCC3)c3c(OC)cccc3n2)cc1`: “Active”; for `COc1ccc(-c2nc(NCCN3CCOCC3)c3cccc(OC)c3n2)cc1`: “Active”.
The same measure, in the same setting: in the case of `COc1ccc(-c2nc(NCCN3CCOCC3)c3cc(C(F)(F)F)ccc3n2)cc1` it was “inactive”; in that of `COc1ccc(-c2nc(NCCN3CCOCC3)c3ccc(-c4cn[nH]c4)cc3n2)cc1`, “Active”.
As for `COc1ccc(F)cc1COc1ccc(-c2nc(NCCN3CCOCC3)c3ccccc3n2)cc1`, the outcome was inactive.
Take `COc1ccc(-c2nc(NCCN3CCOCC3)c3ccc(C(F)(F)F)cc3n2)cc1`: the result was inactive.
Still for that read-out and setting: the same measure for `FC(F)(F)c1ccc(-c2nc(NCCN3CCOCC3)c3ccccc3n2)cc1`: “Active”; for `COc1ccc(-c2nc(NCCN3CCOCC3)c3cc([N+](=O)[O-])ccc3n2)cc1`: “inactive”.
Take `COc1ccc(-c2nc(NCCN3CCN(C)CC3)c3ccccc3n2)cc1`: the result was Active.
Same read-out and setting: in the case of `COc1ccc(-c2nc(NCCS(=O)(=O)N3CCOCC3)c3ccccc3n2)cc1` it was “Active”; in that of `COc1ccccc1-c1nc(NCCN2CCOCC2)c2ccccc2n1`, “Active”.

Another experiment shares this test system. Kind of experiment: Binding affinity to 5'-CY5-labelled SARS-CoV-2 frameshift element RNA by MST analysis. The gist of the method: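 Single-concentration MST screen against 5′-Cy5-labelled FSE RNA at 100 μM compound. A hit required an MST shift greater than 3SD of the DMSO signal, with the lead compound as positive control.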
Regarding `COc1ccc(-c2nc(NCCN3CCOCC3)c3ccc(OC)cc3n2)cc1`, the result was Active.
On to `COc1ccc(-c2nc(NCCN3CCOCC3)c3ccc([N+](=O)[O-])cc3n2)cc1`, for which the result was inactive.
On to `COc1ccc(-c2nc(NCCN3CCOCC3)c3c(OC)cccc3n2)cc1`, for which the outcome was inactive.
`COc1ccc(-c2nc(NCCN3CCOCC3)c3cccc(OC)c3n2)cc1`: the result was inactive.
The same measure, in the same setting: the same measure for `COc1ccc(-c2nc(NCCN3CCOCC3)c3cc(C(F)(F)F)ccc3n2)cc1`: “Active”.
As to `COc1ccc(-c2nc(NCCN3CCOCC3)c3ccc(-c4cn[nH]c4)cc3n2)cc1`, the outcome was Active.
The same measure, in the same setting: the same measure for `COc1ccc(F)cc1COc1ccc(-c2nc(NCCN3CCOCC3)c3ccccc3n2)cc1`: “inactive”.
Take `COc1ccc(-c2nc(NCCN3CCOCC3)c3ccc(C(F)(F)F)cc3n2)cc1`: the outcome was Active.
Still for that read-out and setting: in the case of `FC(F)(F)c1ccc(-c2nc(NCCN3CCOCC3)c3ccccc3n2)cc1` it was “inactive”; in that of `COc1ccc(-c2nc(NCCN3CCOCC3)c3cc([N+](=O)[O-])ccc3n2)cc1`, “inactive”.
Same read-out and setting: the same measure for `COc1ccc(-c2nc(NCCN3CCN(C)CC3)c3ccccc3n2)cc1`: “Active”.
As for `COc1ccc(-c2nc(NCCS(=O)(=O)N3CCOCC3)c3ccccc3n2)cc1`, the outcome was inactive.
On the same count and under the same terms, the same measure for `COc1ccccc1-c1nc(NCCN2CCOCC2)c2ccccc2n1`: “inactive”.

For another experiment the test system is unchanged. Kind of experiment: Binding affinity to SARS-CoV-2 frameshift element RNA at 150 uM by water ligand observed gradient spectroscopic analysis. The gist of the method:
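WaterLOGSY NMR of 150 μM compound, alone and with 5 μM unlabelled FSE RNA. N-methyl-L-valine served as internal non-binding control, and a phase inversion of ligand peaks was read as binding.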
Consider `COc1ccc(-c2nc(NCCCN3CCC(N4CCCCC4)CC3)c3ccccc3n2)cc1`, for which the outcome was inactive.
On the same count and under the same terms, the same measure for `CCOC(=O)c1cccc(Nc2nc(-c3cccnc3)nc3ccccc23)c1`: “inactive”.

A further experiment has the same test system. Kind of experiment: Binding affinity to 5'-CY5-labelled SARS-CoV-2 frameshift element RNA at 50 uM by MST analysis.
With `COc1ccc(-c2nc(NCCCN3CCC(N4CCCCC4)CC3)c3ccccc3n2)cc1`, the outcome was inactive.
With `CCOC(=O)c1cccc(Nc2nc(-c3cccnc3)nc3ccccc23)c1`, the outcome was inactive.
